This passage reports IC50, Glucose level and Ki results from ChEMBL document CHEMBL1128532, “Antidiabetic agents: a new class of reversible carnitine palmitoyltransferase I inhibitors” (J Med Chem, 1995).

Values joined by “and” are separate entries in the source; they are usually repeats but may differ in a detail not shown here. Equal values may be shown once.

The species entered for assay [1] is Rattus norvegicus. The assay is described as follows: Inhibition of production of ketones in rat liver homogenates. The assay is classed as functional. Put shortly: (§1)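 Fatty acid oxidation was read as the fall in ketone production, tested in rat liver homogenates and in hepatocytes isolated from 18 h fasted rats. IC50 ± SE was taken from concentration-response data. Where no reasonable dose response was seen, the highest dose tested is given instead.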

The species named for assay [2] is Rattus norvegicus. The assay is described as follows: Inhibition of production of ketones in rat liver hepatocytes from 18 hr fasted rats. The note with it: Hepatocyte. The assay is classed as functional. Put shortly: as §1
The subject of assay [3] is Rattus norvegicus. The assay is described as follows: Blood glucose level in NIDDM rats after 11 days of treatment at a dose 32.9 mg/kg/d Blood samples taken 6 hr post-dose in a 6 hr fasted state. The assay is classed as functional. Put shortly:
(§2)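 NIDDM model: fat-fed, low-dose streptozotocin-treated rats. Oral gavage once daily for 11 days at 0 to 87.5 mg/kg/d. Blood sampled 6 h post-dose, with rats in a 6 h fasted state. Blood glucose reported in mg/dL as mean ± error. Significance tested against vehicle control (p<0.05, p<0.01).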

For assay [4], the species on record is Rattus norvegicus. The assay is described as follows: Blood glucose level in NIDDM rats after 11 days of treatment Blood samples taken 6 hr post-dose in a 6 hr fasted state. The assay is classed as functional. Put shortly:
as §2

Assay [5] deals with Rattus norvegicus. Description: Blood glucose level in NIDDM rats after 11 days of treatment at a dose 21.9 […] Blood samples taken 6 hr post-dose in a 6 hr fasted state. The assay is classed as functional. In outline:
as §2

Assay [6] deals with T1, Carnitine O-palmitoyltransferase 1, liver isoform (Rattus norvegicus, UniProt P32198).
T1 sequence (P32198 whole entry): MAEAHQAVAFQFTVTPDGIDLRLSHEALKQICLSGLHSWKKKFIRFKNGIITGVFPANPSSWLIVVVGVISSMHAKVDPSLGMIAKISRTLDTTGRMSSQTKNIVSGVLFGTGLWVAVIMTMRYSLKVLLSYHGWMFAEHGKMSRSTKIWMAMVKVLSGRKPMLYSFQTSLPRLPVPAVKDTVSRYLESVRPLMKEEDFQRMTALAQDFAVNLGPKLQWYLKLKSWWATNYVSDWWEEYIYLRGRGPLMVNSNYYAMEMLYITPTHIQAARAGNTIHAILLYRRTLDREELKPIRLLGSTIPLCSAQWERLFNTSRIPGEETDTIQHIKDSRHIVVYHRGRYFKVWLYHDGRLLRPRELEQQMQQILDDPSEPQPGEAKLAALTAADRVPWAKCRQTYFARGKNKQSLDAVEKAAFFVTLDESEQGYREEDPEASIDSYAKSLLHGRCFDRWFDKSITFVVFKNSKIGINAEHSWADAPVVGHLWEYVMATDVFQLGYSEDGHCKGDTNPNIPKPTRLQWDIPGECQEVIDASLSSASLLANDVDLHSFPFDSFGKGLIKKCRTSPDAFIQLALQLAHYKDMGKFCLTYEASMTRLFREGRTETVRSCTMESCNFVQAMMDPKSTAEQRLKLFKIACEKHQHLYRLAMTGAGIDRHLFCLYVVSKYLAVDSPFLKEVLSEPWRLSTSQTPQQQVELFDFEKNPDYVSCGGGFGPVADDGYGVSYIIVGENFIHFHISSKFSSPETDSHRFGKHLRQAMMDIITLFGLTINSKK
Description: In vitro inhibition of carnitine palmitoyltransferase I with respect to palmitoyl CoA in rat.

Assay [7] has as its system Rattus norvegicus. The assay is described as follows: Blood glucose level in NIDDM rats after 11 days of treatment at a dose 0 mg/kg/d Blood samples taken 6 hr post-dose in a 6 hr fasted state. The assay is classed as functional. Put shortly: as §2
The test system of assay [8] is Rattus norvegicus. The assay is described as follows: Blood glucose level in NIDDM rats after 11 days of treatment at a dose 21.9 mg/kg/d Blood samples taken 6 hr post-dose in a 6 hr fasted state. The assay is classed as functional. Put shortly: as §2

What is called IC50 is the midpoint of a concentration-inhibition curve. Low readings indicate greater potency in that assay, high ones weaker potency in that assay. Consider `CCCCCCCCCCCCCCCP(=O)([O-])O[C@H](CC(=O)O)C[N+](C)(C)C`, for which the IC50 in the assay listed under Rattus norvegicus [1] amounted to 36 µM; in the assay listed under Rattus norvegicus [2], 3 µM.

For the molecule `CCCCCCCCCCCCCCCP(=O)([O-])NC(CC(=O)O)C[N+](C)(C)C` (configuration not stated), the IC50 was above 100 µM in the assay listed under Rattus norvegicus [1] and above 300 µM in the assay filed under Rattus norvegicus [2].

Take `CCCCCCCCCCCCCCCP(=O)([O-])O[C@@H](CC(=O)O)C[N+](C)(C)C`: the figures for the IC50 in the assay listed under Rattus norvegicus [1] and in the assay filed under Rattus norvegicus [2] were above 100 µM and above 300 µM, respectively.

Consider `CCCCCCCCCCCCCCP(=O)([O-])CC(CC(=O)O)C[N+](C)(C)C` (configuration not stated), for which the IC50 in the assay listed under Rattus norvegicus [1] and in the assay filed under Rattus norvegicus [2] was above 300 µM each time.

For `CCCCCCCCCCCCCCOP(=O)([O-])O[C@@H](CC(=O)O)C[N+](C)(C)C`, the figures for the IC50 in the assay listed under Rattus norvegicus [1] and in the assay listed under Rattus norvegicus [2] were above 300 µM and 220 µM, respectively.

As a reminder, the Ki is the dissociation constant of the complex between target and ligand, obtained from inhibition or displacement. Turning to `CCCCCCCCCCCCCCOP(=O)([O-])O[C@H](CC(=O)O)C[N+](C)(C)C`, the Glucose level was 179 mg/dL and 93 mg/dL in the assay with Rattus norvegicus [3]; 197 mg/dL in the assay filed under Rattus norvegicus [4]; 164 mg/dL in the assay with Rattus norvegicus [5]; 197 mg/dL with Rattus norvegicus [7]; 164 mg/dL in the assay with Rattus norvegicus [8]. Also, the IC50 in the assay filed under Rattus norvegicus [1] amounted to 28 µM; in the assay listed under Rattus norvegicus [2] it was 3.4 µM. Also, the affinity in assay [6] corresponds to a Ki of 3.6 µM.

In the case of `CCCCCCCCCCCCCCCC(=O)NC(CC(=O)[O-])C[N+](C)(C)C` (configuration not stated), the IC50 was determined as 1.3 µM in the assay filed under Rattus norvegicus [1] and 1.2 µM in the assay listed under Rattus norvegicus [2].

As to `CCCCCCCCCCCCCCOP(=O)([O-])N[C@H](CC(=O)O)C[N+](C)(C)C`, the IC50 came out at 24 µM in the assay filed under Rattus norvegicus [1] and 46 µM in the assay filed under Rattus norvegicus [2].
